Tests used:
[1] = molecular target: T1, 3-hydroxy-3-methylglutaryl-coenzyme A reductase (Rattus norvegicus, UniProt P51639); assay: Inhibitory activity against washed rat liver microsomal HMG-CoA reductase (HMGR)
T1 sequence (P51639 whole entry): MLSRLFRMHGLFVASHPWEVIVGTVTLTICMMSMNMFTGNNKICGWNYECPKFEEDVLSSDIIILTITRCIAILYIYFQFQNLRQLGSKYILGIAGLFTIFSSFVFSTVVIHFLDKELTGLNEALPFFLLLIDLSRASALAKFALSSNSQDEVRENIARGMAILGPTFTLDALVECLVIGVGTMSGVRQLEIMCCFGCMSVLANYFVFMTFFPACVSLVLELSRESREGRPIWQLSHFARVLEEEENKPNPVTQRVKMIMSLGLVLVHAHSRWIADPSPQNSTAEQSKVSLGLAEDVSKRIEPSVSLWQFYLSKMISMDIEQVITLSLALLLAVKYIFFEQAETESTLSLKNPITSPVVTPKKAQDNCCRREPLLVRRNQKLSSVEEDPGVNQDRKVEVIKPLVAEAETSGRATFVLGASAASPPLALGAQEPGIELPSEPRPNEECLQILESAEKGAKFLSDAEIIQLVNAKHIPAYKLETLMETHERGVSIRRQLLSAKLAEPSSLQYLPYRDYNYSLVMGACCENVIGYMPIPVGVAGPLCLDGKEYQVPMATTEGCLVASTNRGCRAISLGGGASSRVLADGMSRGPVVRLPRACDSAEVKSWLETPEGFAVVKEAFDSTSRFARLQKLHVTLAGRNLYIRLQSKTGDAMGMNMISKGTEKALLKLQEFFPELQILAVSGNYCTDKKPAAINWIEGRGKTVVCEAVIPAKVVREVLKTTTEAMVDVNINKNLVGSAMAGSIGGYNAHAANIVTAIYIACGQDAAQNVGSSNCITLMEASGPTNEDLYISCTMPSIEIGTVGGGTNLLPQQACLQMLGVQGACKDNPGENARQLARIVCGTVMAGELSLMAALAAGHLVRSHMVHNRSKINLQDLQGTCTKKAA
Method in brief: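 Male Wistar rats (100–120 g) on reversed light cycle, killed at 0800 h; washed liver microsomes (10000g then 105000g spins, 4 °C) in buffer A (50 mM K phosphate pH 7.4, 250 mM NaCl, 10 mM EDTA, 1 mM DTT). Enzyme+inhibitor preincubated 10 min 37 °C; NADPH-regenerating system plus [3-14C]HMG-CoA added; HCl stop, lactonization, anion-exchange isolation of [14C]mevalonate, scintillation. Five concentrations, duplicate, ≥2 occasions; pravastatin reference.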

HepG2 = assay: Tested for ability to inhibit the incorporation of [14C]- acetate in to cholesterol in HepG2 cells; format: functional, cell-based; settings: Homo sapiens
Method in brief: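 HepG2 cells in MEM + 10% fetal calf serum to 80% confluency, switched to serum-free MEM; inhibitor and sodium [14C]acetate added together, 3 h. Saponified, petroleum ether extract; [14C]cholesterol separated by reverse-phase HPLC and measured by radioactivity flow monitor. At least five concentrations, triplicate, run twice; lovastatin standard.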

[2] = Partition coefficient (logD7.4); format: physicochemical; settings: octanol/water, pH 7.4
Method in brief: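 log D by HPLC in n-octanol–water: compound dissolved in pH 7.4 aqueous borax-phosphate buffer saturated with n-octanol, eluted through a column of n-octanol physically bonded to fractionated hyflosuperpel.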

## CC(C)c1nc(-c2ccc(F)cc2)c(-c2ccc(F)cc2)n1/C=C/[C@H](O)C[C@H](O)CC(=O)O
[1]
  IC50: 0.7 µM

## CC(C)c1nc(-c2ccc(F)cc2)c(-c2ccc(F)cc2)n1/C=C/[C@H](O)C[C@@H](O)CC(=O)O
[1]
  IC50: 2 µM

## Cc1cccc(-c2nc(C(F)(F)F)n(CC[C@@H](O)C[C@@H](O)CC(=O)O)c2-c2ccc(F)cc2)c1
[1]
  IC50: 0.029 µM

## COc1ccc(-c2nc(C(F)(F)F)n(CC[C@@H](O)C[C@@H](O)CC(=O)O)c2-c2ccc(F)cc2)cc1
[1]
  IC50: 0.068 µM

## O=C(O)C[C@H](O)C[C@H](O)CCn1c(C(F)(F)F)nc(-c2ccc(F)cc2)c1-c1ccc(F)cc1
[1]
  IC50: 0.038 µM

## CC(C)c1nc(-c2ccc(F)cc2)c(-c2ccc(F)cc2)n1/C=C/[C@@H](O)C[C@@H](O)CC(=O)O [listing 1 of 2 here]
[1]
  IC50: 0.002 µM
HepG2
  IC50: 0.0053 µM
[2]
  logD: 0.72

## COc1ccc(-c2c(-c3ccc(F)cc3)nc(C(F)(F)F)n2CC[C@@H](O)C[C@@H](O)CC(=O)O)cc1
[1]
  IC50: 0.418 µM

## O=C(O)C[C@H](O)C[C@H](O)CCn1c(C(F)(F)F)nc(-c2ccc(F)cc2)c1-c1cccs1
[1]
  IC50: 0.215 µM

## O=C(O)C[C@H](O)C[C@H](O)CCn1c(C(F)(F)F)nc(-c2ccccc2)c1-c1ccc(F)cc1
[1]
  IC50: 0.031 µM

## Cc1cc(C)cc(-c2c(-c3ccc(F)cc3)nc(C(F)(F)F)n2CC[C@@H](O)C[C@@H](O)CC(=O)O)c1
[1]
  IC50: 0.038 µM

## CC(C)c1nc(-c2ccccc2)n(-c2ccc(F)cc2)c1/C=C/[C@@H](O)C[C@@H](O)CC(=O)O
[1]
  IC50: 0.0026 µM

## Cc1cc(-c2c(-c3ccc(F)cc3)nc(C(C)C)n2/C=C/[C@@H](O)C[C@@H](O)CC(=O)O)cc(C)c1F
[1]
  IC50: 0.03 µM

## Cc1cc(F)ccc1-c1c(-c2ccc(F)cc2)nc(C(C)C)n1/C=C/[C@@H](O)C[C@@H](O)CC(=O)O
[1]
  IC50: 0.004 µM
[2]
  logD: 0.86

## CC(C)c1nc(-c2cccnc2)c(-c2ccc(F)cc2)n1/C=C/[C@@H](O)C[C@@H](O)CC(=O)O
[1]
  IC50: 0.001 µM
[2]
  logD: -0.43

## Cc1ccc(-c2c(-c3ccc(F)cc3)nc(C(F)(F)F)n2CC[C@@H](O)C[C@@H](O)CC(=O)O)cc1
[1]
  IC50: 0.75 µM

## Cc1cc(C)cc(-c2c(-c3ccc(F)cc3)nc(C(C)C)n2/C=C/[C@@H](O)C[C@@H](O)CC(=O)O)c1
[1]
  IC50: 0.056 µM

## CC(C)(C)c1nc(-c2ccc(F)cc2)c(-c2ccc(F)cc2)n1/C=C/[C@@H](O)C[C@@H](O)CC(=O)O
[1]
  IC50: 0.007 µM

## CN(C)c1nc(-c2ccc(F)cc2)c(-c2ccc(F)cc2)n1/C=C/[C@@H](O)C[C@@H](O)CC(=O)O
[1]
  IC50: 0.009 µM

## O=C(O)C[C@H](O)C[C@H](O)CCn1c(C(F)(F)F)nc(-c2ccc(F)cc2)c1-c1cccc(Cl)c1
[1]
  IC50: 0.041 µM

## Cc1ccc(-c2nc(C(F)(F)F)n(CC[C@@H](O)C[C@@H](O)CC(=O)O)c2-c2ccc(F)cc2)cc1
[1]
  IC50: 0.043 µM

## O=C(O)C[C@H](O)C[C@H](O)CCn1c(C(F)(F)F)nc(-c2ccc(F)cc2)c1-c1cccnc1
[1]
  IC50: > 1 µM

## Cc1cccc(-c2c(-c3ccc(F)cc3)nc(C(F)(F)F)n2CC[C@@H](O)C[C@@H](O)CC(=O)O)c1
[1]
  IC50: 0.074 µM

## CCc1cc(-c2c(-c3ccc(F)cc3)nc(C(C)C)n2/C=C/[C@@H](O)C[C@@H](O)CC(=O)O)cc(CC)c1F
[1]
  IC50: 0.1 µM

## O=C(O)C[C@H](O)C[C@H](O)CCn1c(C(F)(F)F)nc(-c2cccs2)c1-c1ccc(F)cc1
[1]
  IC50: 0.064 µM

## CC(C)c1c(-c2ccc(F)cc2)nc(-c2ccc(F)cc2)n1/C=C/[C@@H](O)C[C@@H](O)CC(=O)O
[1]
  IC50: 0.001 µM
[2]
  logD: 0.83

## CC(C)c1nc(-c2ccc(F)cc2)c(-c2ccc(F)cc2)n1CC[C@@H](O)C[C@@H](O)CC(=O)O
[1]
  IC50: 0.316 µM

## CC(C)c1nc(-c2cccc(S(C)(=O)=O)c2)c(-c2ccc(F)cc2)n1/C=C/[C@@H](O)C[C@@H](O)CC(=O)O
[1]
  IC50: 0.002 µM
[2]
  logD: -0.6

## O=C(O)C[C@H](O)C[C@H](O)CCn1c(C(F)(F)F)nc(-c2ccc(F)cc2)c1-c1ccccc1
[1]
  IC50: 0.201 µM

## COc1cccc(-c2c(-c3ccc(F)cc3)nc(C(F)(F)F)n2CC[C@@H](O)C[C@@H](O)CC(=O)O)c1
[1]
  IC50: 0.135 µM

## Cc1cc(-c2nc(C(C)C)n(/C=C/[C@@H](O)C[C@@H](O)CC(=O)O)c2-c2ccc(F)cc2)cc(C)c1Cl
[1]
  IC50: 0.002 µM
HepG2
  IC50: 0.0009 µM
[2]
  logD: 2.27

## Cc1cc(-c2nc(C(F)(F)F)n(CC[C@@H](O)C[C@@H](O)CC(=O)O)c2-c2ccc(F)cc2)cc(C)c1F
[1]
  IC50: 0.032 µM

## O=C(O)C[C@H](O)C[C@H](O)CCn1c(C(F)(F)F)nc(-c2ccc(C(F)(F)F)cc2)c1-c1ccc(F)cc1
[1]
  IC50: 0.2 µM

## O=C(O)C[C@H](O)C[C@H](O)CCn1c(C(F)(F)F)nc(-c2cccc(Cl)c2)c1-c1ccc(F)cc1
[1]
  IC50: 0.017 µM

## CC(C)c1nc(-c2ccc(F)cc2)c(-c2cccc(Cl)c2)n1/C=C/[C@@H](O)C[C@@H](O)CC(=O)O
[1]
  IC50: 0.008 µM

## CC(C)c1nc(-c2ccc(F)cc2)c(-c2cc(Cl)cc(Cl)c2)n1/C=C/[C@@H](O)C[C@@H](O)CC(=O)O
[1]
  IC50: 0.022 µM

## O=C(O)C[C@H](O)C[C@H](O)/C=C/n1c(C(F)(F)F)nc(-c2ccc(F)cc2)c1-c1ccc(F)cc1
[1]
  IC50: 0.013 µM
HepG2
  IC50: 0.0158 µM
[2]
  logD: 0.73

## O=C(O)C[C@H](O)C[C@H](O)CCn1c(C(F)(F)F)nc(-c2ccc(F)cc2)c1-c1ccc(C(F)(F)F)cc1
[1]
  IC50: > 1 µM

## Cc1cc(C)cc(-c2nc(C(F)(F)F)n(CC[C@@H](O)C[C@@H](O)CC(=O)O)c2-c2ccc(F)cc2)c1
[1]
  IC50: 0.024 µM

## Cc1cc(-c2c(-c3ccc(F)cc3)nc(C(F)(F)F)n2CC[C@@H](O)C[C@@H](O)CC(=O)O)cc(C)c1F
[1]
  IC50: 0.031 µM

## CC(C)c1nc(-c2ccc(F)cc2)c(-c2ccc(F)cc2)n1/C=C/[C@@H](O)C[C@@H](O)CC(=O)O [listing 2 of 2 here]
[1]
  IC50: 0.001 µM
HepG2
  IC50: 0.0025 µM

## O=C(O)C[C@H](O)C[C@H](O)CCn1c(C(F)(F)F)nc(-c2cccnc2)c1-c1ccc(F)cc1
[1]
  IC50: 0.066 µM

## CNc1cccc(-c2nc(C(C)C)n(/C=C/[C@@H](O)C[C@@H](O)CC(=O)O)c2-c2ccc(F)cc2)c1
[1]
  IC50: 0.003 µM
[2]
  logD: -0.05

## COc1cccc(-c2nc(C(F)(F)F)n(CC[C@@H](O)C[C@@H](O)CC(=O)O)c2-c2ccc(F)cc2)c1
[1]
  IC50: 0.02 µM

## Cc1nc(-c2ccc(F)cc2)c(-c2ccc(F)cc2)n1/C=C/[C@@H](O)C[C@@H](O)CC(=O)O
[1]
  IC50: > 0.1 µM
